From the RNAGym collection of RNA variant scans (doi:10.1002/anie.201605470)

B1: Osa-1-4 twister ribozyme (parent)
chain: CCGCCUAACACUGCCAAUGCCGGUCCCAAGCCCGGAUAAAAGUGGAGGGGGCGG

Variants of: B1
Assay: self-cleavage, relative activity (ratio to wild type); higher = more cleavage; co-transcriptional
Summary of the method: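 A DNA template for a 54-nucleotide Oryza sativa twister ribozyme was synthesised with 97 % wild-type base and 1 % of each other base at the 48 positions downstream of the cleavage site. It was transcribed in vitro for 2 h at 37 °C, allowing co-transcriptional self-cleavage, then reverse-transcribed with a template-switching oligonucleotide, PCR-amplified and deep-sequenced. Cleavage status was scored from reads with or without upstream sequence. Relative activity is fraction cleaved normalised to wild type.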

Point of comparison: G22U U43C, self-cleavage 0.1. Against it:
- C21U U37G — higher, 1.04
- C21U U37A — higher, 1.07
- C21U U37C — higher, 1.05
- C21U C9A — higher, 0.55
- C21U C9U — higher, 0.92
- C21U C9G — higher, 0.74
- C21G G42U — lower, 0.02
- C21G G42C — lower, 0.05
- C21G G42A — lower, 0.05
- G22C U18C — the same, 0.1
- G22C U18A — higher, 0.14
- G22C U18G — higher, 0.17
- C21U G50C — higher, 0.94
- C21U G50U — higher, 1.03
- C21U G50A — higher, 0.97
- G22C G54A — lower, 0.08
- G22C G54U — higher, 0.16
- G22C G54C — higher, 0.15
- G22A U37A — higher, 1.06
- G22A U37C — higher, 1.01
- G22A U37G — higher, 1
- C21U G49A — higher, 0.14
- C21U G49U — higher, 0.14
- C21U G49C — lower, 0.08
- G23A G47U — lower, 0.06
- G23A G47A — lower, 0.07
- G23A G47C — lower, 0.06
- G22A G51A — higher, 0.2
- G22A G51C — higher, 0.14
- G22A G51U — higher, 0.67
- G22C G34A — lower, 0.05
- G22C G34C — lower, 0.05
- G22C G34U — lower, 0.05
- G22C U43C — lower, 0.03
- G22C U43A — lower, 0.04
- G22C U43G — lower, 0.04
- C21U G48C — higher, 0.11
- C21U G48A — the same, 0.1
- C21U G48U — the same, 0.1
- G22A G34C — higher, 0.11
- G22A G34A — higher, 0.14
- G22A G34U — higher, 0.21
- G23A — higher, 0.8
- G22U G50A — higher, 0.91
- G22U G50C — higher, 0.3
- G22U G50U — higher, 0.75
- C21G G49C — lower, 0.03
- C21G G49A — lower, 0.05
- C21G G49U — lower, 0.02
- G23A G45A — lower, 0.05
- G23A G45U — lower, 0.06
- G23A G45C — lower, 0.05
- C21U U43A — higher, 0.89
- C21U U43C — higher, 0.32
- C21U U43G — higher, 0.47
- G22U G34A — higher, 0.19
- G22U G34C — higher, 0.4
- G22U G34U — higher, 0.79
- C21U C25G — higher, 0.14
- C21U C25A — higher, 0.11
- C21U C25U — higher, 0.88
- G22A G45C — lower, 0.06
- G22A G45U — lower, 0.08
- G22A G45A — higher, 0.15
- C21U C52G — higher, 1.02
- C21U C52U — higher, 1.02
- C21U C52A — higher, 0.97
- G22A G23U — lower, 0.08
- G22A G23C — lower, 0.05
- G22A G23A — higher, 0.12
- C21U G42U — lower, 0.09
- C21U G42C — higher, 0.18
- C21U G42A — higher, 0.51
- G22A G49A — higher, 0.12
- G22A G49C — lower, 0.08
- G22A G49U — lower, 0.09
- C21G G44U — lower, 0.08
- C21G G44A — lower, 0.09
- C21G G44C — lower, 0.08
- G22A U12A — higher, 0.35
- G22A U12C — higher, 0.21
- G22A U12G — lower, 0.08
- G22U G42C — lower, 0.07
- G22U G42A — lower, 0.08
- G22U G42U — lower, 0.05
- G22C G42C — lower, 0.04
- G22C G42A — lower, 0.03
- G22C G42U — lower, 0.02
- G22C G23U — lower, 0.03
- G22C G23C — lower, 0.02
- G22C G23A — lower, 0.06
- G23A G48A — lower, 0.05
- G23A G48C — lower, 0.06
- G22U U43A — higher, 0.12
- G22U U43G — lower, 0.08
- C21G U37C — lower, 0.08
- C21G U37A — higher, 0.13
- C21G U37G — higher, 0.14
- G22U G48A — lower, 0.04
- G22U G48C — lower, 0.06
- G22U G48U — lower, 0.05
- C21G U18C — lower, 0.08
- C21G U18G — higher, 0.11
- C21G U18A — the same, 0.1
- C21G G47C — lower, 0.04
- C21G G47U — lower, 0.03
- C21G G47A — lower, 0.03
- C21U G30C — lower, 0.06
- C21U G30U — lower, 0.04
- C21U G30A — lower, 0.04
- C21G G45U — lower, 0.02
- C21G G45C — lower, 0.02
- C21G G45A — lower, 0.04
- C21G U12A — lower, 0.08
- C21G U12C — lower, 0.04
- C21G U12G — lower, 0.06
- G22A G47C — lower, 0.08
- G22A G47A — higher, 0.13
- G22A G47U — higher, 0.12
- C21U G54C — higher, 0.89
- C21U G54U — higher, 0.93
- C21U G54A — higher, 0.96
- C21G G53A — lower, 0.08
- C21G G53C — lower, 0.02
- C21G G53U — lower, 0.04
- G22A G48U — lower, 0.08
- G22A G48A — lower, 0.08
- G22A G48C — lower, 0.09
- C21U G51C — lower, 0.09
- C21U G51U — higher, 0.67
- C21U G51A — higher, 0.9
- G22A G44A — higher, 0.94
- G22A G44C — higher, 0.92
- G22A G44U — higher, 0.84
- C21U U12C — higher, 0.33
- C21U U12G — higher, 0.26
- C21U U12A — higher, 0.73
- G22C U24A — lower, 0.04
- G22C U24G — lower, 0.03
- G22C U24C — lower, 0.03
- G22C G45A — lower, 0.03
- G22C G45U — lower, 0.03
- G22C G45C — lower, 0.02
- G22U G35A — higher, 0.36
- G22U G35U — higher, 0.41
- G22U G35C — higher, 0.11
- C21G G48U — lower, 0.02
- C21G G48A — lower, 0.03
- C21G G48C — lower, 0.03
- G22U G49A — lower, 0.07
- G22U G49C — lower, 0.05
- G22U G49U — lower, 0.05
- C21G G54U — higher, 0.11
- C21G G54C — lower, 0.07
- C21G G54A — lower, 0.07
- C21U C31A — lower, 0.06
- C21U C31G — higher, 0.14
- C21U C31U — higher, 0.97
- C21G G51U — lower, 0.06
- C21G G51C — lower, 0.02
- C21G G51A — lower, 0.07
- C21U G19U — higher, 0.21
- C21U G19A — higher, 0.66
- C21U G19C — lower, 0.04
- C21U C26A — lower, 0.06
- C21U C26G — higher, 0.12
